ChEMBL document CHEMBL4342526, “Exploration of the Structural Space in 4(3H)-Quinazolinone Antibacterials” (J Med Chem, 2020)
≈ marks a conversion by molar mass, not a printed value. Calls of active or inactive are those of the source. The rule behind the calls is not given here.

Columns and labels:
Staphylococcus aureus [1] = assay: Antibacterial activity against Staphylococcus aureus ATCC 29213 measured after 16 to 20 hrs by microdilution method; format: functional
Summary of the method: (§1)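 CLSI broth microdilution: two-fold serial dilutions in triplicate in cation-adjusted Mueller–Hinton broth with 2% NaCl, inoculum 5 × 10^5 CFU/mL, incubated at 37 °C for 16–20 h. MIC is the lowest concentration preventing visible growth.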

Staphylococcus aureus [2] = assay: Antibacterial activity against Staphylococcus aureus ATCC 29213 measured after 16 to 20 hrs in presence of bovine serum albumin by microdilution method; format: functional
Summary of the method: (§2)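 S. aureus ATCC29213 MIC was run by CLSI microdilution in cation-adjusted Mueller–Hinton broth plus 2% NaCl, with and without 0.5% bovine serum albumin. Compounds were two-fold serially diluted in triplicate, inoculum was 5 × 10^5 CFU/mL, and plates were incubated at 37 °C for 16–20 h. The endpoint was the lowest concentration with no visible growth.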

Staphylococcus aureus [3] = assay: Antibacterial activity against clindamycin/erythromycin/spectinomycin-resistant mec-positive Staphylococcus aureus NRS70 measured after 16 to 20 hrs by microdilution method; format: functional
Summary of the method: (§3)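 CLSI broth microdilution; two-fold serial compound dilutions in triplicate in cation-adjusted Mueller–Hinton broth with 2% NaCl, inoculum 5 × 10^5 CFU/mL; 37 °C for 16–20 h; MIC = lowest concentration with no visible growth.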

Staphylococcus aureus [4] = assay: Antibacterial activity against multi-drug resistant mecA-positive Staphylococcus aureus NRS119 measured after 16 to 20 hrs by microdilution method; format: functional; summary of the method: as §3
Staphylococcus aureus [5] = assay: Antibacterial activity against multi-drug resistant mecA-positive Staphylococcus aureus ATCC 27660 measured after 16 to 20 hrs by microdilution method; format: functional; summary of the method: as §3
Staphylococcus aureus [6] = assay: Antibacterial activity against multi-drug resistant mec-positive Staphylococcus aureus USA300 measured after 16 to 20 hrs by microdilution method; format: functional; summary of the method: as §3
HeLa = assay: Cytotoxicity against human HeLa cells assessed as reduction in cell viability measured after 16 hrs by XTT assay; format: cell-based
Summary of the method: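 HeLa cells (ATCC CCL-2), run in triplicate. Viability was read by XTT, and IC50 was obtained by nonlinear regression.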

[7] = Selectivity index, ratio of IC50 for human HeLa cells to MIC for clindamycin/erythromycin/spectinomycin-resistant mec-positive Staphylococcus aureus NRS70; format: toxicity
Summary of the method: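 HeLa cytotoxicity by XTT assay in triplicate, IC50 by nonlinear regression; ratio IC50 over broth microdilution MIC against NRS70.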

[8] = Protein binding in human plasma at 10 uM measured after 6 hrs UV-UPLC based rapid equilibrium dialysis method; format: ADME, cell-free
Summary of the method: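 Rapid equilibrium dialysis: human plasma was cleared by centrifugation and spiked from a 1 mM DMSO stock to a final 10 μM, against 0.1 M PBS pH 7.4. Dialysis ran 6 h at 37 °C with orbital shaking. Buffer (free) and plasma (total) aliquots were mixed with internal standard in acetonitrile and measured by UPLC-UV at 285 nm. B% = (Cp−Cf)/Cp×100.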

[9] = Solubility of the compound in water; format: physicochemical; conditions: buffer
Staphylococcus aureus [10] = assay: Selectivity ratio of MIC for Staphylococcus aureus ATCC 29213 in presence of bovine serum albumin to MIC for Staphylococcus aureus ATCC 29213 in absence of bovine serum albumin; format: functional; summary of the method: as §2
[11] = AUC (0 to last) in ICR mouse at 5 mg/kg, iv by UV-UPLC analysis; format: ADME, organism-based; design: dose 5 mg/kg, route intravenous, time 0 - last; conditions: in vivo
Summary of the method: (§4)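 Female ICR mice, 6–8 weeks old, 20–25 g. Each received 50 μL by tail-vein injection (5 or 10 mg/kg) of a filter-sterilized 2 or 4 mg/mL solution in 20% DMSO/10% Tween-80/70% water. Terminal blood was collected and plasma harvested by centrifugation. Plasma was precipitated with acetonitrile containing internal standard, and the supernatant was analyzed by C18 UPLC with UV detection at 285 nm.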

[12] = Clearance in ICR mouse at 5 mg/kg, iv by UV-UPLC analysis; format: ADME, organism-based; conditions: in vivo; summary of the method: as §4
[13] = Clearance in ICR mouse at 5 mg/kg, iv by UV-UPLC analysis relative to hepatic blood flow; format: ADME, organism-based; conditions: in vivo; summary of the method: as §4
Enterococcus faecium = assay: Antibacterial activity against Enterococcus faecium NCTC 7171 measured after 16 to 20 hrs by microdilution method; format: functional; summary of the method: as §1
[14] = system: Staphylococcus epidermidis; assay: Antibacterial activity against Staphylococcus epidermidis ATCC 35547 measured after 16 to 20 hrs by microdilution method; format: functional; summary of the method: as §3
Streptococcus pneumoniae = assay: Antibacterial activity against Streptococcus pneumoniae ATCC 49619 measured after 16 to 20 hrs by microdilution method; format: functional; summary of the method: as §1
Clostridioides difficile = assay: Antibacterial activity against Clostridium difficile ATCC 43255 measured after 16 to 20 hrs by microdilution method; format: functional
Bacillus cereus = assay: Antibacterial activity against Bacillus cereus ATCC 13061 measured after 16 to 20 hrs by microdilution method; format: functional; summary of the method: as §1
Bacillus licheniformis = assay: Antibacterial activity against Bacillus licheniformis ATCC 12759 measured after 16 to 20 hrs by microdilution method; format: functional; summary of the method: as §1
Enterococcus faecalis = assay: Antibacterial activity against Enterococcus faecalis ATCC 29212 measured after 16 to 20 hrs by microdilution method; format: functional; summary of the method: as §1
[15] = Elimination half life in ICR mouse at 10 mg/kg, iv by UV-UPLC analysis; format: ADME, organism-based; conditions: ICR, in vivo, read-out: beta t1/2; summary of the method: as §4
[16] = Volume of distribution in ICR mouse at 10 mg/kg, iv by UV-UPLC analysis; format: ADME, organism-based; conditions: in vivo; summary of the method: as §4
[17] = Elimination half life in ICR mouse at 10 mg/kg, po administered via gavage by UV-UPLC analysis; format: ADME, organism-based; conditions: in vivo, read-out: beta t1/2 (converted)
Staphylococcus aureus [18] = assay: Bacteriostatic activity against clindamycin/erythromycin/spectinomycin-resistant mec-positive Staphylococcus aureus NRS70 assessed as log reduction in bacterial count at 0.5 to 16 times MIC by time-kill assay; format: functional
[19] = molecular target: T1, MecA (Staphylococcus aureus) (UniProt Q7DHH4); assay: Binding affinity to PBP2a in clindamycin/erythromycin/spectinomycin-resistant mec-positive Staphylococcus aureus NRS70 assessed potentiation of piperacillin and tazobactam-induced bactericidal activity by measuring log reduction in bacterial count at 0.5 times MIC measured after 12 hrs by time-kill assay
T1 sequence (whole entry): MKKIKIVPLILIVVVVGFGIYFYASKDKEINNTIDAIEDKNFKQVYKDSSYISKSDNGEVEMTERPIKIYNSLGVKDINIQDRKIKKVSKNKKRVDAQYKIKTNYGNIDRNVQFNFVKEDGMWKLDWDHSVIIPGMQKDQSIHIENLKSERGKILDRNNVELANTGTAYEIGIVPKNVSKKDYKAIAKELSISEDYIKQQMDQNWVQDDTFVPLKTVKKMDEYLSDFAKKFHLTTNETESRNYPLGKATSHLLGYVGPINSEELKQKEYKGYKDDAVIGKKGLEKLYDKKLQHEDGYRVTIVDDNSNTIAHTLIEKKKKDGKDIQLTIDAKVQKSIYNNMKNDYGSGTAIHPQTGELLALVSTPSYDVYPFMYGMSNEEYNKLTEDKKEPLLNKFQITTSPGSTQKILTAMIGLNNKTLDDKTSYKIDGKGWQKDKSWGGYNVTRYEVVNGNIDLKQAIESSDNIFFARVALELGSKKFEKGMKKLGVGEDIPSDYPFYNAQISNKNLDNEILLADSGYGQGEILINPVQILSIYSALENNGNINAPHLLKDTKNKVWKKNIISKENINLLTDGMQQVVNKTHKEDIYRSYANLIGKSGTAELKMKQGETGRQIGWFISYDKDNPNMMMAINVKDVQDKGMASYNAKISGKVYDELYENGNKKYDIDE

[20] = molecular target: T1, MecA (Staphylococcus aureus); assay: Binding affinity to PBP2a in clindamycin/erythromycin/spectinomycin-resistant mec-positive Staphylococcus aureus NRS70 assessed potentiation of piperacillin and tazobactam-induced bactericidal activity by measuring reduction in bacterial count at 0.5 times MIC measured after 24 hrs by time-kill assay
Staphylococcus aureus [21] = assay: Bactericidal activity against methicillin resistant Staphylococcus aureus NRS70 infected in ICR mouse model of neutropenic thigh infection assessed as log reduction in bacterial count in thigh at 20 mg/kg, sc administered at 8 hrs interval for 3 times starting from 1 hr post infection and measured 24 hrs post infection; format: functional
Summary of the method: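 Female ICR mice (6–8 weeks, 20–25 g) made neutropenic with cyclophosphamide 200 mg/kg ip at 4 and 1 days pre-infection; 0.1 mL NRS70 at 1 × 10^6 CFU/mL in brain heart infusion injected into right thigh; drug in 10% DMSO/90% water sc every 8 h ×3 from 1 h post-infection; thigh CFU counted at 24 h; n = 8/group; mean ± SEM, one-way ANOVA with Tukey test.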

Row | Compound | MIC (Staphylococcus aureus [1]) | MIC (Staphylococcus aureus [2]) | MIC (Staphylococcus aureus [3]) | MIC (Staphylococcus aureus [4]) | MIC (Staphylococcus aureus [5]) | MIC (Staphylococcus aureus [6]) | IC50 (HeLa) | selectivity ratio [7] | PPB [8] | solubility [9] | selectivity ratio (Staphylococcus aureus [10]) | other results
1 | N#Cc1ccc(/C=C/c2nc3ccccc3c(=O)n2-c2ccc[n+]([O-])c2)cc1 | 2 µg/mL (≈ 5.46 µM) | 32 µg/mL | 1 µg/mL (≈ 2.73 µM) | 4 µg/mL (≈ 10.9 µM) | 2 µg/mL (≈ 5.46 µM) | 1 µg/mL (≈ 2.73 µM) | > 128 µg/mL | > 128 | 67.9% | Insoluble | – | –
2 | N#Cc1ccc(/C=C/c2nc3ccccc3c(=O)n2-c2cccc(S(N)(=O)=O)c2)cc1 | 0.25 µg/mL (≈ 0.583 µM) | 0.5 µg/mL | 0.06 µg/mL (≈ 0.14 µM) | 0.125 µg/mL (≈ 0.292 µM) | 0.06 µg/mL (≈ 0.14 µM) | 0.06 µg/mL (≈ 0.14 µM) | > 64 µg/mL | > 1070 | 97.1% | – | <=4 | AUC(0-t) [11]: 850 ng·h/mL; clearance [12]: 98 mL/min/kg; CL [13]: > 10%
3 | O=C(O)c1cccc(-n2c(CCc3ccc(F)cc3)nc3ccccc3c2=O)c1 | 2 µg/mL (≈ 5.15 µM) | 8 µg/mL | – | 4 µg/mL (≈ 10.3 µM) | 4 µg/mL (≈ 10.3 µM) | 1 µg/mL (≈ 2.57 µM) | 79 µg/mL (≈ 203 µM) | 40 | > 99.9% | – | <=4 | –
4 | N#Cc1ccc(/C=C/c2nc3ccccc3c(=O)n2-c2cccc(NC(=O)CCc3cnc[nH]3)c2)cc1 | 8 µg/mL (≈ 16.4 µM) | – | – | – | – | – | – | – | – | – | – | MIC (Enterococcus faecium): 16 µg/mL (≈ 32.9 µM)
5 | O=C(O)c1cccc(-n2c(/C=C/c3ccc(Cl)cc3)nc3ccccc3c2=O)c1 | 0.25 µg/mL (≈ 0.621 µM) | 1 µg/mL | 0.25 µg/mL (≈ 0.621 µM) | 0.125 µg/mL (≈ 0.31 µM) | 0.25 µg/mL (≈ 0.621 µM) | 0.125 µg/mL (≈ 0.31 µM) | 50 µg/mL (≈ 124 µM) | 200 | > 99.9% | – | <=4 | –
6 | N#Cc1ccc(/C=C/c2nc3ccccc3c(=O)n2-c2cccc(C(N)=O)c2)cc1 | 2 µg/mL (≈ 5.1 µM) | 16 µg/mL | – | 32 µg/mL (≈ 81.5 µM) | – | 1 µg/mL (≈ 2.55 µM) | > 128 µg/mL | > 64 | 97.1% | Insoluble | – | –
7 | C#Cc1ccc(/C=C/c2nc3ccccc3c(=O)n2-c2cccc(S(N)(=O)=O)c2)cc1 | – | 0.5 µg/mL | – | 0.06 µg/mL (≈ 0.14 µM) | – | – | 61 µg/mL (≈ 143 µM) | 1020 | 98.2% | – | – | AUC(0-t) [11]: 2970 ng·h/mL; clearance [12]: 28.2 mL/min/kg; CL [13]: > 10%
8 | N#Cc1ccc(/C=C/c2nc3ccccc3c(=O)n2-c2ccccc2O)cc1 | 0.015 µg/mL (≈ 0.0411 µM) | 0.125 µg/mL | 0.06 µg/mL (≈ 0.164 µM) | – | 0.25 µg/mL (≈ 0.684 µM) | 0.03 µg/mL (≈ 0.0821 µM) | 40 µg/mL (≈ 109 µM) | 667 | 98.1% | Insoluble | – | –
9 | N#Cc1ccc(/C=C/c2nc3ccccc3c(=O)n2-c2cccc(C(=O)O)c2)cc1 | 2 µg/mL (≈ 5.08 µM) | 8 µg/mL | 2 µg/mL (≈ 5.08 µM) | 1 µg/mL (≈ 2.54 µM) | 2 µg/mL (≈ 5.08 µM) | 0.5 µg/mL (≈ 1.27 µM) | 173 µg/mL (≈ 440 µM) | – | – | – | <=4 | MIC [14]: 1 µg/mL (≈ 2.54 µM); MIC (Streptococcus pneumoniae): 16 µg/mL (≈ 40.7 µM); MIC (Clostridioides difficile): 128 µg/mL (≈ 325 µM); MIC (Bacillus cereus): > 128 µg/mL; MIC (Bacillus licheniformis): > 128 µg/mL; MIC (Enterococcus faecalis): > 128 µg/mL; half-life [15]: > 20 h; Vd [16]: 0.3 L/kg; half-life [17]: > 20 h; log(activity) (Staphylococcus aureus [18]): <3; log(activity) [19]: > 3; Activity [20]: inactive; log(activity) (Staphylococcus aureus [21]): 0.67
